Reference: publication PMC9670593 (Journal of Molecular Liquids, 2022)
Converted amounts (≈) assume the structure as drawn. “And” between values parts separate entries of the source, which are not always exact repeats. Identical values can stand only once. Like-named read-outs stand apart in the source and are kept apart here.

What was measured:
[1] = tested on: Escherichia coli; details: cited from earlier work
[2] = tested on: Escherichia coli (ATCC: 25922); experiment: Antibacterial agar disc diffusion; assay type: cell-based; details: for zone of inhibition at 100 µg/mL: Escherichia coli, read-out: Inhibition zones (mm); for Activity index (%): relative to ampicillin; for Inhibition zones (mm): 5-mm discs, 100 μg/mL
Method in brief: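 E. coli ATCC 25922 grown on Mueller–Hinton agar, 18–24 h at 35 °C. Inoculum adjusted to McFarland 0.5 (1.5x 10^8 CFU/mL) and swabbed as a lawn on Mueller–Hinton plates. Test compounds were stocked at 20 mg in 1 mL DMSO, and 5-mm paper discs were loaded with 100 μg/mL. Inhibition zone diameter was measured against ampicillin as standard, with DMSO as negative control. Assayed twice.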

[3] = tested on: Escherichia coli (ATCC: 25922); experiment: Antibacterial minimal inhibitory concentration; assay type: cell-based; details: 24 h; for Minimum Inhibition concentration (MIC): E. coli
Method in brief: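 Test compounds were stocked at 20 mg/mL in DMSO. Ampicillin was run as standard drug and DMSO as negative control. MIC reported in μM.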

[4] = tested on: MCF-7: a human breast cancer cell line; experiment: Cytotoxicity MTT assay, MCF-7; assay type: cell-based; details: for IC50: read-out: IC50 MCF-7; for IC50 MCF-7: means ± SD, n = 3
Method in brief: (§1)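 Cells were kept in DMEM with 0.2 % sodium bicarbonate and 10 % FBS at 37 °C, 5 % CO2, humidified. Only batches above 98 % trypan-blue viability were used. 10,000 cells/well adhered 24 h before treatment. MTT (5 mg/ml PBS stock, 10 μl per 100 μl) was added for 4 h, formazan dissolved in DMSO and read at 550 nm. Background-corrected survival = ODt/ODc ×100 versus untreated controls; IC50 taken from dose–response curves; cisplatin reference.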

[5] = tested on: HELA: cancerous cervical tumor cells; experiment: Cytotoxicity MTT assay, HELA; assay type: cell-based, human; details: for IC50: read-out: IC50 HELA; for IC50 HELA: means ± SD, n = 3; for cytotoxic activity class, HELA: class by IC50 (µg/mL)
Method in brief: as §1

[6] = tested on: HEK293: human embryonic kidney cells; experiment: Cytotoxicity MTT assay, HEK293 normal cells; assay type: cell-based; details: for IC50 HEK293: MTT, normal cell line, means ± SD, n = 3
Method in brief: as §1

[7] = Formation stability constant of the complexes; assay type: physicochemical; details: metal:ligand 1:2
[8] = target: Human serum albumin (HSA) (Homo sapiens, UniProt P02768); experiment: HSA binding, fluorescence quenching titration; details: slope of Fo/F vs [metal complex]
Method in brief: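 HSA concentration fixed spectrophotometrically at 278 nm using ε 35,219 M−1cm−1 (1 cm quartz). Increasing amounts of metal complex were titrated into constant HSA. Tryptophan fluorescence was excited at 280 nm and emission recorded over 300–400 nm. KSV was taken as the slope of the Stern–Volmer plot Fo/F versus [complex].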

Chain of Human serum albumin (HSA) (P02768 25-609): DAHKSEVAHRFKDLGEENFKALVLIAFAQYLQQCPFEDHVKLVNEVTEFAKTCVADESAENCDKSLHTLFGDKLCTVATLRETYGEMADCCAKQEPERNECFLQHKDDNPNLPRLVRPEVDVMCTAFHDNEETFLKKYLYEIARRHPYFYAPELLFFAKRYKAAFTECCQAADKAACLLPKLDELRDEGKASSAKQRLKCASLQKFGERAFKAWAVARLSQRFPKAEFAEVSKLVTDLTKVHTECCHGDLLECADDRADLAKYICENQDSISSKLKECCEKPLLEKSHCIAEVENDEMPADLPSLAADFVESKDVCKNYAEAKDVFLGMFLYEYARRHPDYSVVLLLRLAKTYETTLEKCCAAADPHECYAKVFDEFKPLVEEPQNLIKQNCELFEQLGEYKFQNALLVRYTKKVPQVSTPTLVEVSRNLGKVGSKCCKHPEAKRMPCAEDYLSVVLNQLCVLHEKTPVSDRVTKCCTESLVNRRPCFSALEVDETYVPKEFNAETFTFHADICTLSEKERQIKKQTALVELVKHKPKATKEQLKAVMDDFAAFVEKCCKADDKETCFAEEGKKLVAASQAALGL

Compound | concentration showing complete inhibition of Escherichia coli [1] [µM] | reported growth-inhibiting concentration toward Escherichia coli ([1]; practical value for more than 24 h) [µM] | zone of inhibition at 100 µg/mL [2] [mm] | Activity index (%) [2] [%] | MIC ([3]; Escherichia coli, read-out: Minimum Inhibition concentration (MIC)) [µM] | IC50 ([4]; Homo sapiens, MCF7a) | IC50 ([5]; Homo sapiens, HeLa) | IC50 ([6]; Homo sapiens, HEK293, read-out: IC50 HEK293) [µg/mL] | formation stability constant for the complexes [7] | fluorescence constant (Kvs; Stern-Volmer quenching constant KSV) with HSA [8] [M⁻¹] | Inhibition zones (mm) [2] [mm] | Minimum Inhibition concentration (MIC) [3] [µM] | IC50 MCF-7 ([4]; MTT) [µg/mL] | IC50 ([4]; MTT) [µM] | IC50 HELA ([5]; MTT) [µg/mL] | IC50 ([5]; MTT) [µM] | IC50 HEK293 [6] [µg/mL] | cytotoxic activity class, MCF-7 ([4]; class by IC50 (µg/mL)) | cytotoxic activity class, HELA [5]
O=[N+]([O-])[O-].[Ag+] [AgNO3] | > 8.5 | 6.5 | – | – | – | – | – | – | – | – | – | – | – | – | – | – | – | – | –
CC1(C)S[C@@H]2[C@H](NC(=O)[C@H](N)c3ccccc3)C(=O)N2[C@H]1C(=O)O [Ampicillin, reference compound] | – | – | 33 | 100 | – | – | – | – | – | – | – | – | – | – | – | – | – | – | –
CC(=O)Oc1ccccc1C(=O)Nc1ncc([N+](=O)[O-])s1 [Free NTZ, 2-(acetyloxy)-N-(5-nitro-2-thiazolyl) benzamide, reference compound] | – | – | 8 | 24 | 105 (≈ 32.3 µg/mL) | 62 µg/mL and 202 µM | 78 µg/mL and 254 µM | 1050 ± 10 (≈ 3.42 mM) | – | – | – | – | – | – | – | – | – | – | –
[Ag(NTZ)2]NO3 [NTZ-Ag(I)] | – | – | – | 85 | – | – | – | – | 4.22 × 10^5 | 3e+06 | 28 | 5.5 | 39 ± 4 | 50.8 | 45 ± 2 | 58.7 | 660 ± 3 | – | –
[Au(NTZ)2]Cl3 [NTZ-Au(III)] | – | – | – | 37 | – | – | – | – | 17.92 × 10^5 | 7e+06 | 12 | 27.5 | 25 ± 5 | 27.3 | 8.9 ± 4 | 9.7 | 675 ± 5 | Moderate | very strong (1–10 (very strong))
[Ru(NTZ)2Cl2]Cl [NTZ-Ru(III)] | – | – | – | 61 | – | – | – | – | 34.37 × 10^5 | 4e+06 | 20 | 7.5 | 10.5 ± 2 | 12.8 | 6.5 ± 3 | 7.9 | 265 ± 5 | – | very strong (1–10 (very strong))
